Measurements from different studies.
Protocols differ between the studies behind these lines. pEC50, pIC50: −log10 of the molar value. ≈ marks a conversion by molar mass, not a printed value.

Structure (SMILES) | target or system | assay | system | setting | endpoint | result
Cc1ccc(-c2nn(-c3ccccc3)cc2C=Nc2c(N)nc(S)nc2O)cc1 | CCRF-CEM | cell growth or viability | – | 48 h | CC50 | < 20 µM
NNC(=O)c1ccncc1 | Mycobacterium marinum | microbial growth | – | – | MIC90 | 40 µM (≈ 5.49 µg/mL)
C=CCNc1c2c([nH]c(=O)c1C(=O)OCC)CCC2 | Human immunodeficiency virus 1 | viral replication, inhibitor | IIIB | 72 h | pEC50 | < 4.00
[NH2][Pt]([NH2])([Cl])[Cl] | HCC4006 | cell growth or viability, MTT | – | 48 h | pIC50 | 3.74
CCOC(=O)c1c(NCCCN)c2c([nH]c1=O)CCC2 | Human immunodeficiency virus 1 | viral replication, inhibitor | IIIB | 72 h | pEC50 | < 4.00
O=[N+]([O-])c1cn2c(n1)OC[C@@H](OCc1ccc(OC(F)(F)F)cc1)C2 | Mycobacterium marinum | microbial growth | – | – | MIC90 | 50 µM (≈ 18 µg/mL)
CC(C)(C#Cc1ccc(-c2ccc(Cl)c3c(NS(C)(=O)=O)nn(CC(F)(F)F)c23)c([C@H](CC2CCCC2)NC(=O)Cn2nc(C(F)(F)F)c3c2C(F)(F)[C@@H]2C[C@H]32)n1)S(C)(=O)=O | Human immunodeficiency virus 1 | viral replication, inhibitor | – | – | pEC50 | 10.14
CCOC(=O)c1c(NCCO)c2c([nH]c1=O)CCC2 | Human immunodeficiency virus 1 | viral replication, inhibitor | IIIB | 72 h | pEC50 | < 4.00
CC(=O)ON=C1C=CC(=C(C#N)c2ccccc2)C=C1 | HDF-1 | cell growth or viability, MTT | – | 48 h | IC50 | 24.9 µg/mL
CC(C)(C#Cc1ccc(-c2ccc(Cl)c3c(NS(C)(=O)=O)nn(CC(F)(F)F)c23)c([C@H](Cc2cc(F)cc(F)c2)NC(=O)Cn2nc(C(F)(F)F)c3c2C(F)(F)[C@@H]2C[C@H]32)n1)S(C)(=O)=O | Human immunodeficiency virus 1 | viral replication, inhibitor | – | – | pEC50 | 9.72
O=c1[nH]ncc(NN=Cc2cn(-c3ccccc3)nc2-c2cc3ccccc3oc2=O)c1Cl | CCRF-CEM | cell growth or viability | – | 48 h | CC50 | 36.2 µM
Cc1nc(Nc2ncc(C(=O)Nc3c(C)cccc3Cl)s2)cc(N2CC[C@H](O)C2)n1 | CCRF-CEM | cell growth or viability, ATP luminescence | – | 72 h | pIC50 | < 5.00
CCOC(=O)c1c(NCCC(C)C)c2c([nH]c1=O)CCC2 | Human immunodeficiency virus 1 | viral replication, inhibitor | IIIB | 72 h | pEC50 | 5.04
CC(C)(C#Cc1ccc(-c2ccc(Cl)c3c(NS(C)(=O)=O)nn(CC(F)(F)F)c23)c([C@@H](CC2CC2)NC(=O)Cn2nc(C(F)(F)F)c3c2C(F)(F)[C@@H]2C[C@H]32)n1)S(C)(=O)=O | Human immunodeficiency virus 1 | viral replication, inhibitor | – | – | pEC50 | 8.42
